Experimental data taken from publication PMC10149104 (Journal of medicinal chemistry, 2023).

What was measured:
OCI-AML2 cells [1] = test: CTG cell viability in WT and CARD8^−/− OCI-AML2 cells; type: cell-based, human; conditions: 24 h
Outline: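 Test compound was added by pintool at various concentrations to OCI-AML2 cells (WT or CARD8−/−) plated at 2000 cells/well in 384-well format, in RPMI 1640 with L-glutamine and 10% FBS. Cells were incubated for 24 h at 37 °C in 5% CO2. CellTiter-Glo was then added, plates were shaken for 2 min and held at 25 °C for 10 min, and luminescence was read.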

THP-1 cells = test: LDH release and GSDMD cleavage in knockout THP-1 cells; type: cell-based, human; conditions: 20 μM, 24 h; for Pyroptosis in DPP8/9^−/− THP-1 cells: LDH release and GSDMD cleavage
recombinant XPNPEP1 = recombinant XPNPEP1 (Homo sapiens, UniProt Q9NQW7); test: Inhibition of recombinant XPNPEP1, H-Lys; type: biochemical; conditions: recombinant XPNPEP1
Sequence of recombinant XPNPEP1 (Q9NQW7 whole entry): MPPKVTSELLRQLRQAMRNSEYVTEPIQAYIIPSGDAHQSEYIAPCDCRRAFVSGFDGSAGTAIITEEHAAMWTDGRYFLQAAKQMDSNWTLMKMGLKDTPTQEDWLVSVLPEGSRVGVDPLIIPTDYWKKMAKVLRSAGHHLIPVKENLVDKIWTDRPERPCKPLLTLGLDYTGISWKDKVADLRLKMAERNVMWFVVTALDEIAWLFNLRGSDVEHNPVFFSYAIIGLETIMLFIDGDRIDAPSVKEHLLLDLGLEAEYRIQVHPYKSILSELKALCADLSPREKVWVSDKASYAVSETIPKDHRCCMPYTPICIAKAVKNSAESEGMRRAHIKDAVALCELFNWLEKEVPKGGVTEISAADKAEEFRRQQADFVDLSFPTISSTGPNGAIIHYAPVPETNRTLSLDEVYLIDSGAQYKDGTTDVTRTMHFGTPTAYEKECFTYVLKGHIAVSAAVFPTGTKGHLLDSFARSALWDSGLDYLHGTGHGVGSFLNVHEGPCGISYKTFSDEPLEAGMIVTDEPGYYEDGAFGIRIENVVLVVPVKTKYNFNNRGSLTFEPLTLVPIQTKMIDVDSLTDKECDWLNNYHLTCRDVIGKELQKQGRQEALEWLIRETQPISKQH

[2] = system: DOX-inducible CARD8 E274R mutant THP-1 cells; test: CARD8 E274R mutant NT degradation assay in CARD8^−/− THP-1 cells; type: cell-based, human; conditions: DOX 100 ng/mL 16 h; VbP 10 μM, CQ31/CQ80 20 μM, VP-OMe 1 mM, MeBs 10 μM; 6 h
Outline: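 Parental CARD8-knockout THP-1 cells carry a stably integrated doxycycline-inducible CARD8 E274R construct. Cells are grown in RPMI 1640 with L-glutamine and 10% FBS at 37 °C in 5% CO2. They are induced with or without DOX (100 ng/mL, 16 h), then exposed to test compounds for 6 h.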

[3] = target: CARD8-DPP9 ternary complex in HEK 293T^CASP1+GSDMD cells (Homo sapiens, UniProt Q86TI2); test: dTAG-based CARD8-DPP9 ternary complex disruption assay; type: cell-based; conditions: dTAG-13 500 nM; VbP 10 μM, CQ31 20 μM, CQ80 20 μM, VP-OMe 1 mM; 6 h; LDH release
Sequence of CARD8-DPP9 ternary complex in HEK 293T^CASP1+GSDMD cells (Q86TI2 whole entry, one chain of several): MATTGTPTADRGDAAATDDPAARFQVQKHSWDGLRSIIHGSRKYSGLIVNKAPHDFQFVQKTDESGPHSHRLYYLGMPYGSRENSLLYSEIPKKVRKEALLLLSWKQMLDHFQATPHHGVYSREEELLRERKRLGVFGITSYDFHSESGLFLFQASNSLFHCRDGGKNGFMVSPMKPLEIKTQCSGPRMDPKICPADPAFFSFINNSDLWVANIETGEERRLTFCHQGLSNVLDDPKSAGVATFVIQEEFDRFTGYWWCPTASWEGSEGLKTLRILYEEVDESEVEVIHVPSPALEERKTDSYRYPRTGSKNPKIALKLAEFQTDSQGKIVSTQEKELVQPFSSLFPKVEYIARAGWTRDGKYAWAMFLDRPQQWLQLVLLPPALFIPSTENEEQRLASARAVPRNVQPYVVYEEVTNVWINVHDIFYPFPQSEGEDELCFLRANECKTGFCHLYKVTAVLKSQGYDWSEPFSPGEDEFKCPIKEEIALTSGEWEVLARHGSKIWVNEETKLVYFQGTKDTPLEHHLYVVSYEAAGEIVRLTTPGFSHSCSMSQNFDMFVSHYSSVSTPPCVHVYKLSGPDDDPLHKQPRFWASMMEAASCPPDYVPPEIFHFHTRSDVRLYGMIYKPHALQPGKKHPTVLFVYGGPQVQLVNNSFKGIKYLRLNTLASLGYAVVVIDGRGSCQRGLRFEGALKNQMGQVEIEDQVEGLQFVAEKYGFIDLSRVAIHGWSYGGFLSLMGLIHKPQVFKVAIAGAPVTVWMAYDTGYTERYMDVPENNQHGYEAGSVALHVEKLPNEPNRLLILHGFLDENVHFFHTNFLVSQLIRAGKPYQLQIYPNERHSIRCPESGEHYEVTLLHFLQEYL

[4] = after 24 h; cited from earlier work
[5] = Stability in cell culture supernatants; type: in vitro ADME
Outline: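 Test compounds are incubated in conditioned medium collected from MV4;11 cultures for 24 h at 37 °C. Intact compound and the free acid product are then quantified by LC/MS, with species identified by retention time. Values are means ± SEM of three biological replicates.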

MV4;11 cells = test: PI uptake in MV4; type: cell-based, human; conditions: 6.25 μM; WT, CASP1^−/−, CARD8^−/− cells
Outline: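 MV4;11 cells (WT, CASP1−/− or CARD8−/−) were plated at 2 × 10^4 cells/well in 384-well format in RPMI and treated with test compound (6.25 μM) for 6 h before PI uptake monitoring. PI was added at 10 μM final. Fluorescence (Ex/Em 535/617 nm) was read every 5 min at 37 °C, baseline-corrected to DMSO vehicle and normalised to maximum response.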

recombinant human PEPD = target: T1, recombinant human PEPD (Homo sapiens, UniProt P12955); test: Inhibition of recombinant PEPD, alanine release assay; type: biochemical
T1 sequence (P12955 1-493): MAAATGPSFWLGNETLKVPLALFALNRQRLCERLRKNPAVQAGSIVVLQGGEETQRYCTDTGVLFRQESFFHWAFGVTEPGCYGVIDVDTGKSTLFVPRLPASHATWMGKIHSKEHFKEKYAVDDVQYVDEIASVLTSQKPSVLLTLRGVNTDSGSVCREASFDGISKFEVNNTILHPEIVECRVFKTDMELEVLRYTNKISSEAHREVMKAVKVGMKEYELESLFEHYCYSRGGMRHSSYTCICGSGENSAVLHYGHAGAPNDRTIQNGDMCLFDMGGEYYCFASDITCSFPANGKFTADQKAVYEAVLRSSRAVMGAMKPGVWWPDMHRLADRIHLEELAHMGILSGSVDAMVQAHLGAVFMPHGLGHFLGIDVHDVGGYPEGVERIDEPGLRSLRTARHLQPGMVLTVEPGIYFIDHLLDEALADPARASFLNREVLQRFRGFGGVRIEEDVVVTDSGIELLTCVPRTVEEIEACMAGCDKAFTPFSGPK

human resting T cells = test: GSDMD cleavage in human resting T cells; type: cell-based; conditions: 20 μM, 24 h
Outline: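 Primary human T cells (>90% purity by flow cytometry) are thawed in RPMI-1640 with 10% FBS and cultured with 30 U/mL IL-2. Cells receive test compound for 24 h, then are washed twice in PBS and lysed by sonication. Protein is normalized before SDS-PAGE, and blots are probed with an anti-GSDMD rabbit polyclonal and imaged by infrared fluorescence.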

[6] = system: MV4;11, OCI-AML2, and THP-1 cells; test: LDH release and GSDMD cleavage immunoblot in WT and CARD8^−/− cells; type: cell-based, human; conditions: 20 μM, 24 h, but not CARD8^−/−
[7] = system: N/TERT-1 immortalized keratinocytes; test: CTG cell viability in N/TERT-1 keratinocytes; type: cell-based, human; conditions: VbP 10 μM, CQ compounds 20 μM, 24 h
Outline: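 N/TERT-1 keratinocytes are grown in keratinocyte serum-free medium with 1× penicillin/streptomycin, bovine pituitary extract (25 μg/mL) and EGF (0.2 ng/mL) at 37 °C in 5% CO2. Plating density is 2000 cells/well in 384-well plates, with compound added by pin tool. After 24 h, CellTiter-Glo reagent is added, plates are shaken 2 min, held 10 min at 25 °C, and luminescence is read. Values are means ± SEM of three biological replicates.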

[8] = system: BMDMs from C57BL/6J mice and RAW264.7 cells; test: LDH release and GSDMD cleavage in mouse BMDMs and RAW264.7 cells; type: cell-based; conditions: VbP 10 μM, CQ31/CQ80 20 μM, 24 h
Outline: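 BMDMs: bone marrow is collected from femurs and tibias of 7–12-week-old C57BL/6J mice, strained (70 μm) and RBC-lysed. Cells are cultured 6 days at 37 °C in DMEM with 10% FBS and 15–20% L-cell medium, then replated. RAW264.7 cells are grown in DMEM with 10% FBS and seeded at 5 × 10^5 per well in 12-well plates. Both receive compound for 24 h. LDH is read relative to a Triton X-100 lysis control, and immunoblots use an anti-mouse GSDMD rabbit monoclonal. RAW264.7 data are means ± SEM, n = 3.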

OCI-AML2 cells [9] = test: PI uptake in OCI-AML2 cells; type: cell-based, human; conditions: 6.25 μM, compared to CQ31
Outline: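 OCI-AML2 cells (2 × 10^4 per well, 384-well, RPMI) are treated with 6.25 μM compound, with PI added at 10 μM final. PI fluorescence (Ex/Em 535/617 nm) is recorded at 37 °C every 5 min over 6 h. Signals are baseline-corrected to DMSO vehicle and normalized to the maximum response. Values are means ± SEM of three biological replicates.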

For `COC(=O)[C@@H]1CCCN1C(=O)[C@@H](O)[C@H](N)CC(C)C` [CQ31], the “Cell death in OCI-AML2 cells” value (OCI-AML2 cells [1]) was “induced cell death in WT but not CARD8^−/−”, the “Sensitivity of PEPD and XPNPEP1 single knockout THP-1 cells” value (THP-1 cells) was “sensitive” and the “Sensitivity of PEPD/XPNPEP1 double knockout THP-1 cells” value (THP-1 cells) was “completely resistant”. The “Pyroptosis in DPP8/9^−/− THP-1 cells” value (THP-1 cells) was “neither CQ80 nor CQ31 induced any additional pyroptosis”, the “XPNPEP1 inhibition (in words)” value (recombinant XPNPEP1) was “inhibited PEPD and XPNPEP1 similarly” and the “Additional cell death in CARD8 E274R assay (NT degradation)” value (“Additional cell death” below) [2] was “do not trigger as much degradation as MeBs”. For the same compound, the “Pyroptosis after dTAG-13 treatment (ternary complex destabilization)” value [3] was “induce more pyroptosis after dTAG-13 treatment”, the “De-esterification to CQ04 in cell culture” value [4] was “completely de-esterified” and the “Time to conversion to CQ04” value [5] was at most 30 min. For the same compound, the “PI uptake in MV4;11 cells” value (MV4;11 cells) was “induced PI uptake in WT but not CASP1^−/− or CARD8^−/−”, the “PEPD inhibition (in words)” value (recombinant human PEPD) was “inhibited PEPD and XPNPEP1 similarly” and the “GSDMD cleavage in human resting T cells” value (human resting T cells) was “induced GSDMD cleavage”. The “LDH release and GSDMD cleavage” value [6] was “induced lactate dehydrogenase (LDH) release and GSDMD cleavage”.

With `COC(=O)[C@H](CC(C)C)NC(=O)[C@@H]1CCCN1C(=O)[C@@H](O)[C@H](N)CC(C)C` [CQ80, Methyl ((2S,3R)-3-Amino-2-hydroxy-5-methylhexanoyl)-l-prolyl-l-leucinate] the “Cell death in OCI-AML2 cells” value (OCI-AML2 cells [1]) was “induced cell death in WT but not CARD8^−/−”, the “Sensitivity of PEPD and XPNPEP1 single knockout THP-1 cells” value (THP-1 cells) was “sensitive” and the “Sensitivity of PEPD/XPNPEP1 double knockout THP-1 cells” value (THP-1 cells) was “completely resistant”. The “Pyroptosis in DPP8/9^−/− THP-1 cells” value (THP-1 cells) was “neither CQ80 nor CQ31 induced any additional pyroptosis”, the “Additional cell death” value [2] was “do not trigger as much degradation as MeBs” and the “Cell death in N/TERT-1 keratinocytes (human NLRP1 activation)” value [7] was “does not activate”. For the same compound, the “Pyroptosis after dTAG-13 treatment (ternary complex destabilization)” value [3] was “induce more pyroptosis after dTAG-13 treatment”, the Fraction remaining intact ([5]; after 24 h at 37 °C) was ~ 50% and the “PI uptake in MV4;11 cells” value (MV4;11 cells) was “induced PI uptake in WT but not CASP1^−/− or CARD8^−/−”. The “Pyroptosis in mouse BMDMs and RAW264.7 cells (rodent NLRP1 activation)” value [8] was “does not activate”, the “GSDMD cleavage in human resting T cells” value (human resting T cells) was “induced GSDMD cleavage” and the “Rate of lytic cell death by PI uptake in OCI-AML2 cells” value (OCI-AML2 cells [9]) was “caused more rapid lytic cell death”. For the same compound, the “LDH release and GSDMD cleavage” value [6] was “induced lactate dehydrogenase (LDH) release and GSDMD cleavage”.

In the case of `CC(C)[C@H](N)C(=O)N1CCC[C@H]1B(O)O` [VbP, ValboroPro, reference compound], the “Additional cell death” value [2] was “did not cause substantially more death”, the “Cell death in N/TERT-1 keratinocytes (human NLRP1 activation)” value [7] was “induced cell death” and the “Pyroptosis in mouse BMDMs and RAW264.7 cells (rodent NLRP1 activation)” value [8] was “induced pyroptosis”.
